An excerpt weighted towards active compounds, which were near 3.1% of everything screened.
OX1R antag-1: antagonists of human orexin 1 receptor (OX1R); Orexin/Hypocretin receptor type 1 (Homo sapiens), O43613; OX1R-expressing cells, FRET antagonist read-out; inhibition, % at 6.6 µM; 1.8% of 330,000 active; AID 485270, 2010; in the data active means inhibition mostly above about 38%, no sharp cut-off; inactive means mostly below about 40%
Target sequence (O43613 whole entry, looked up): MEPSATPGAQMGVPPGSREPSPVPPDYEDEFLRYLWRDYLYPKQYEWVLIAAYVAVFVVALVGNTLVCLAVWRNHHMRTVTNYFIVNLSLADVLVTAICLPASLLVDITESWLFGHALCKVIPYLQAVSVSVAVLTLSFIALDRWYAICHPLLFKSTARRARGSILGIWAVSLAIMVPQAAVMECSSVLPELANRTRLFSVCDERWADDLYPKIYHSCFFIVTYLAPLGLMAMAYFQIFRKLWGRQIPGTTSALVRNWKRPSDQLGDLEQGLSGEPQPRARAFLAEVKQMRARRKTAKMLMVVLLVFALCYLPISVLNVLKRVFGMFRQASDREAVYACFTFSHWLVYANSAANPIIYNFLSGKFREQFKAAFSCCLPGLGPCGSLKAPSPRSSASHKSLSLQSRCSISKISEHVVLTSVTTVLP
OX1R antag-2: OX1R (HCRTR1) antagonists, primary screen, fluorescence, CHO/OX1R cells, Fluo-8 calcium, orexin A; Fluo-8 calcium fluorescence; inhibition, % at 5 µM; 0.43% of 330,000 active;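 active means inhibition above its plate's threshold, mean inhibition of all tested compounds on the plate plus 3 SD, cut at about 37% in these data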
GPR7 antag: GPR7 receptor antagonists, primary screen, cell-based, fluorescence, single concentration. Neuropeptides B/W receptor type 1 (Homo sapiens), P48145. GPR7-expressing cells, fluorescence antagonist assay. inhibition, % at 4.4 µM. 1.1% of 290,000 active; in the data active means inhibition above about 16%, passing the limit was not always enough;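 further: cells stimulated with the agonist NPW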
CHO parental Ca: ATP-evoked calcium signal inhibitors, parental CHO, primary screen, counter-screen for OX1R antagonist project, cell-based, fluorescence, Fluo-8 calcium dye | AID 463079, 2010 | 0.63% of 330,000 active | inhibition, % at 5.6 µM | parental CHO-K1, ATP-induced calcium, Fluo-8 fluorescence;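 active means inhibition above that plate's mean sample inhibition plus 3 SD, cut at about 26% in these data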
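Test system: untransfected parental CHO cell line. Compound: one dose, 5.6 µM nominal. Detection: intracellular calcium via Fluo-8 no-wash fluorescent dye. Measure: % inhibition. Benchmarks: ATP-challenged DMSO wells low, unchallenged DMSO wells high.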
GalR3 antag: GalR3 antagonists in HEK293 cells, primary screen, cell-based, fluorescence readout; AID 651719, 2012; inhibition, % at 3 µM; HEK293 GalR3-CNG cAMP membrane potential fluorescence; galR3 body fused to GalR1 C-terminus; 0.44% of 360,000 active; Galanin receptor type 3 (Homo sapiens), O60755;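 active means inhibition above the screen-wide average plus 3 SD, cut at about 13% in these data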;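 further: forskolin and galanin both at EC90 stimulate the cells; cAMP rise reported by CNG channel membrane potential dye signal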
GalR3 antag conf: GalR3 antagonist hit confirmation, cell-based, fluorescence, triplicate. shares compounds with GalR3 antag. HEK293 GalR3 CNG cAMP biosensor, membrane potential fluorescence; galR3 fused to GalR1 carboxy tail; challenged with forskolin and galanin at EC90. inhibition, % at 3 µM. 59% of 1,600 active;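 active means inhibition above the primary screen's cutoff, the mean inhibition of all screened compounds plus 3 SD, cut at about 13% in these data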
HEK-CNG parental: nonspecific cAMP agonists in parental HEK-CNG cells, counter-screen for GalR3 antagonist project, cell-based, fluorescence, high throughput; HEK293-CNG parental cells, cAMP membrane potential fluorescence; normalised: DMSO wells 0%, forskolin wells 100%; 10% of 1,600 active; AID 652268, 2013; shares compounds with GalR3 antag; activation, % at 3 µM; in the data active means activation above about 1.3%
Numbers stand for hits; – = inactive; · = not tested or not shown.

SMILES	OX1R antag-1	OX1R antag-2	GPR7 antag	CHO parental Ca	GalR3 antag	GalR3 antag conf	HEK-CNG parental
CCOc1ccc2c(c1)C(C)=CC(C)(C)N2S(=O)(=O)c1ccc(F)cc1	–	–	–	–	–	·	·
Cc1ccc(S(=O)(=O)n2c3ccc(Cl)cc3c3nc(C)sc32)cc1	·	·	–	·	·	–	–
O=C(Nc1cccc2ccccc12)c1ccc([N+](=O)[O-])s1	–	–	–	–	–	·	·
CCCn1c2c(c(=N)c3c1CCC3)CCC2	–	–	–	–	–	·	·
COc1cc2c(cc1OC)-c1cc(Nc3cccc(C)c3)nc(=O)n1CC2	–	–	–	–	53	59	–
CC(C)NC(=O)NC(=O)COC(=O)Cc1c(F)cccc1Cl	–	–	–	–	25.1	13.7	–
COC(=O)C(Cc1ccc(O)cc1)N1Cc2ccccc2C1=O (stereo not drawn)	–	–	–	–	–	·	·
CC(=O)c1ccc(Sc2nnnn2-c2ccccc2)c([N+](=O)[O-])c1	–	–	–	–	–	·	·
N=c1n(Cc2ccccc2)c2ccccc2n1Cc1ccccc1	–	–	–	–	–	·	·
COC(=O)c1cc2c(c3c4cc(F)ccc4n(S(=O)(=O)c4ccccc4)c13)C(=O)N(C)C2	·	·	·	·	–	·	·
OCCNCCOc1ccccc1F	–	–	–	–	13	–	–
O=C(NNC(=O)c1ccccc1-n1cccc1)c1cccnc1	·	·	·	·	–	·	·
CC(C)Oc1ncnc2c1[nH]c1ccccc12	–	–	–	–	19	–	–
CN(C)/C=N/c1nc2nccc(-c3cccs3)n2n1	–	–	–	–	13	–	–
CCc1nc2c(OCc3ccc(C(F)(F)F)cc3)cccn2c1N(C)C(=O)c1ccco1	·	·	·	·	–	·	·
Cc1nc(C)n(CC(=O)N2CCCC(C(=O)c3cccc4ccccc34)C2)n1 (stereo not drawn)	–	–	–	–	12.8	–	–
CCC(C)c1ccc(NC(=O)COC(=O)c2nc3nccc(C)n3n2)cc1 (stereo not drawn)	–	–	–	–	15	14	–
Cc1noc(C)c1COC(=O)c1cccc(S(=O)(=O)N2CCCCCC2)c1	–	–	–	49	80	84	–
COc1ccc2[nH]c3c(c2c1)CCN1C(=O)N([C@@H](C)C(=O)NCCc2ccc(OC)c(OC)c2)C(=O)[C@]31C	–	–	–	–	26	–	–
COCC(C)n1c(-c2ccc3c(c2)NC(=O)CO3)csc1=Nc1ccc(OC(F)F)cc1 (stereo not drawn)	–	–	–	–	30.6	92.1	–
c1csc(CNc2ncnc3sccc23)c1	–	–	–	–	61	88	–
COc1ccc(/C=C/C(=O)c2cc3cccc(OC)c3oc2=O)cc1	–	–	–	–	23.8	–	–
CCCCNc1c(-c2cccnc2)nc2nc(C)cc(C)n12	·	·	·	·	–	·	·
CCN=C1NC(c2ccc(F)cc2)C(C(=O)OC)=C(C)N1Cc1cccc(C(F)(F)F)c1 (stereo not drawn)	·	·	·	·	–	·	·
CCN1CC(=O)Nc2cc(S(=O)(=O)N3CCOCC3)ccc21	–	–	–	–	16	–	–
SMILES	OX1R antag-1	OX1R antag-2	GPR7 antag	CHO parental Ca	GalR3 antag	GalR3 antag conf	HEK-CNG parental
COc1ccc(CNc2nc3ccccc3n2C)c(OC)c1	–	–	–	–	–	·	·
O=[N+]([O-])c1cccc(S(=O)(=O)Nc2ccccn2)c1	·	·	·	·	–	·	·
Cc1ccc(F)c(S(=O)(=O)NC(=O)C2(C)CCN2C(=O)C2(c3ccc(Cl)cc3)CCC2)c1 (stereo not drawn)	·	·	·	·	–	·	·
CCCc1nc(NCc2ccccc2)c(C#N)c2c1CCCC2	–	–	–	–	17	–	–
O=C(Nc1ccccc1NS(=O)(=O)c1ccc(F)cc1)C1CCC1	–	–	–	–	·	–	–
Cc1cc(/C=C2\C(=N)N3C(SCc4ccccc4)=NSC3=NC2=O)c(C)n1Cc1ccccc1	–	–	–	–	–	·	·
NC(=O)C1CCN(C(=O)c2cc(-c3ccc(Cl)cc3)nc3ccccc23)CC1	–	–	·	–	–	·	·
COCCCn1c(-c2ccc(OC)cc2)nc2c1c(=O)[nH]c(=O)n2Cc1ccccc1	–	–	–	–	13.7	–	–
CN(C)S(=O)(=O)c1cccc(CSCc2cccc(S(=O)(=O)N(C)C)c2)c1	–	–	–	46	78	87	–
CN(C)S(=O)(=O)Oc1cccc(C(=O)Nc2ccc(Cl)cc2)c1	–	–	–	–	28	51	–
COc1cccc(S(=O)(=O)NCc2ccc(C(=O)Nc3ccc(Cl)c(Cl)c3)cc2)c1	–	–	–	42.5	16.7	54.6	–
O=C(Cc1ccc([N+](=O)[O-])cc1)N/N=C/c1ccc([N+](=O)[O-])o1	–	–	–	–	–	·	·
CCN(CC)C(=O)C1=C(C)N(Cc2ccc(OC)cc2)C(=O)C(CC(=O)NC2CCCC2)C1 (stereo not drawn)	·	·	·	·	–	·	·
C=C1CC(COc2ccc3c(C)c(Cl)c(=O)oc3c2)(c2ccccc2)OC1=O (stereo not drawn)	·	·	·	·	37.5	17.6	2.9
COc1ccc(-c2nn3c(C4CCCCC4)nnc3s2)cc1OC	–	–	–	–	17	24	–
Cc1ccc(-n2sc3cc(F)ccc3c2=O)c(C)c1	·	·	·	·	–	·	·
COC(=O)c1ccc2c(=O)n(CCCCCC(=O)NC3CCCCC3)c(=O)[nH]c2c1	·	·	·	·	–	·	·
CC1OC(C2CCCCC2)Cc2[nH]c(=S)[nH]c(=O)c21 (stereo not drawn)	·	·	·	·	–	·	·
COc1ccc(C(=O)NC(=S)Nc2ccc(CN3CCCCC3)cc2)cc1Cl	–	–	–	–	15.3	–	9.7
Nc1nc(-c2ccc3c(c2)OCCO3)cs1	–	–	–	–	23	29	–
CN(C)C(CNC(=O)c1ccc(Cl)c(S(=O)(=O)N2CCCCCC2)c1)c1ccccc1 (stereo not drawn)	–	–	·	–	71	88	1.3
Nc1nc2c(ncn2[C@@H]2O[C@H](C(=O)N[C@H](Cc3ccccc3)C(=O)NCCCc3ccccc3)[C@@H](O)[C@H]2O)c(=O)[nH]1	·	·	·	·	–	·	·
